ChEMBL document CHEMBL1144515, “Synthesis, in vitro evaluation, and SAR studies of a potential antichagasic 1H-pyrazolo[3,4-b]pyridine series” (Bioorg Med Chem, 2007)
≈ marks a conversion by molar mass, not a printed value.

Test system: Trypanosoma cruzi
Test: Antiparasitic activity against Trypanosoma cruzei Y blood stream trypomastigotes
Type: functional, organism-based
Procedure, shortened: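 Mouse infected blood diluted with healthy mouse blood and fetal bovine serum to about 106 trypomastigotes/mL; compounds from DMSO stocks added at final 10, 100, 250, 500 and 1000 µg/mL. Incubated 4 °C, 24 h with constant shaking; untreated and crystal violet-treated controls; triplicate. Trypomastigotes counted, % lysis versus untreated; IC50 taken as 50% activity concentration.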

IC50 | SMILES
533 µg/mL (≈ 1370 µM) | Cc1nn(-c2ccccc2)c2nc(-c3ccc([N+](=O)[O-])cc3)cc(C(=O)NN)c12
332 µg/mL (≈ 694 µM) | COc1ccc(-c2cc(C(=O)N/N=C\c3ccc(O)cc3)c3c(C)nn(-c4ccccc4)c3n2)cc1
108 µg/mL (≈ 212 µM) | Cc1nn(-c2ccccc2)c2nc(-c3ccc(Cl)cc3)cc(C(=O)N/N=C\c3ccc([N+](=O)[O-])cc3)c12
782 µg/mL (≈ 2280 µM) | Cc1nn(-c2ccccc2)c2nc(-c3ccccc3)cc(C(=O)NN)c12
211 µg/mL (≈ 558 µM) | Cc1nn(-c2ccccc2)c2nc(-c3ccc(Cl)cc3)cc(C(=O)NN)c12
341 µg/mL (≈ 926 µM) | Cc1nn(-c2ccccc2)c2nc(-c3ccc(C#N)cc3)cc(C(=O)NN)c12
> 1500 µg/mL | COc1ccc(-c2cc(C(=O)N/N=C\c3ccc([N+](=O)[O-])cc3)c3c(C)nn(-c4ccccc4)c3n2)cc1
378 µg/mL (≈ 797 µM) | Cc1nn(-c2ccccc2)c2nc(-c3ccc(C#N)cc3)cc(C(=O)N/N=C\c3ccc(F)cc3)c12
39.3 µg/mL (≈ 79.6 µM) | CCOc1ccc(-c2cc(C(=O)N/N=C\c3ccc(F)cc3)c3c(C)nn(-c4ccccc4)c3n2)cc1
1.9 µg/mL (≈ 4.25 µM) | Cc1nn(-c2ccccc2)c2nc(-c3ccccc3)cc(C(=O)N/N=C\c3ccc(O)cc3)c12
88.9 µg/mL (≈ 198 µM) | Cc1nn(-c2ccccc2)c2nc(-c3ccccc3)cc(C(=O)N/N=C\c3ccc(F)cc3)c12
170 µg/mL (≈ 345 µM) | CCOc1ccc(-c2cc(C(=O)N/N=C\c3ccc(O)cc3)c3c(C)nn(-c4ccccc4)c3n2)cc1
1180 µg/mL (≈ 2260 µM) | CCOc1ccc(-c2cc(C(=O)N/N=C\c3ccc([N+](=O)[O-])cc3)c3c(C)nn(-c4ccccc4)c3n2)cc1
439 µg/mL (≈ 1130 µM) | CCOc1ccc(-c2cc(C(=O)NN)c3c(C)nn(-c4ccccc4)c3n2)cc1
71.8 µg/mL (≈ 149 µM) | Cc1nn(-c2ccccc2)c2nc(-c3ccc(Cl)cc3)cc(C(=O)N/N=C\c3ccc(O)cc3)c12
37.3 µg/mL (≈ 74.4 µM) | Cc1nn(-c2ccccc2)c2nc(-c3ccc(C#N)cc3)cc(C(=O)N/N=C\c3ccc([N+](=O)[O-])cc3)c12
781 µg/mL (≈ 2090 µM) | COc1ccc(-c2cc(C(=O)NN)c3c(C)nn(-c4ccccc4)c3n2)cc1
197 µg/mL (≈ 407 µM) | Cc1nn(-c2ccccc2)c2nc(-c3ccc(Cl)cc3)cc(C(=O)N/N=C\c3ccc(F)cc3)c12
260 µg/mL (≈ 551 µM) | Cc1nn(-c2ccccc2)c2nc(-c3ccc(C#N)cc3)cc(C(=O)N/N=C\c3ccc(O)cc3)c12
1460 µg/mL (≈ 3050 µM) | COc1ccc(-c2cc(C(=O)N/N=C\c3ccc(F)cc3)c3c(C)nn(-c4ccccc4)c3n2)cc1
95.3 µg/mL (≈ 200 µM) | Cc1nn(-c2ccccc2)c2nc(-c3ccccc3)cc(C(=O)N/N=C\c3ccc([N+](=O)[O-])cc3)c12
205 µg/mL (≈ 476 µM) | Cc1nn(-c2ccccc2)c2nc(-c3ccccc3)cc(C(=O)N/N=C\c3ccccc3)c12
